The text below walks through data of ChEMBL document CHEMBL2384938, “Discovery of a New Class of Potent MMP Inhibitors by Structure-Based Optimization of the Arylsulfonamide Scaffold” (ACS Med Chem Lett, 2013).

In assay [1] the target is Macrophage metalloelastase (Homo sapiens, UniProt P39900). Put plainly: Inhibition of MMP12 (unknown origin)-mediated Mca-Pro-Leu-Gly-Leu-Dpa-Ala-Arg-NH2 by fluorimetric assay.
Assay [2] deals with Collagenase 3 (Homo sapiens, UniProt P45452). Put plainly: Inhibition of MMP13 (unknown origin)-mediated Mca-Pro-Leu-Gly-Leu-Dpa-Ala-Arg-NH2 by fluorimetric assay. The method, boiled down: (§1)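 Activity read fluorimetrically; values reported as inhibition constants (Ki). The same assay format was used for each of MMP-1, -7, -8 and -13.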
The target of assay [3] is Neutrophil collagenase (Homo sapiens, UniProt P22894). In words: Inhibition of MMP8 (unknown origin)-mediated Mca-Pro-Leu-Gly-Leu-Dpa-Ala-Arg-NH2 by fluorimetric assay. The essentials:
as §1

Assay [4] addresses T1, Interstitial collagenase (Homo sapiens, UniProt P03956).
T1 sequence (P03956 whole entry): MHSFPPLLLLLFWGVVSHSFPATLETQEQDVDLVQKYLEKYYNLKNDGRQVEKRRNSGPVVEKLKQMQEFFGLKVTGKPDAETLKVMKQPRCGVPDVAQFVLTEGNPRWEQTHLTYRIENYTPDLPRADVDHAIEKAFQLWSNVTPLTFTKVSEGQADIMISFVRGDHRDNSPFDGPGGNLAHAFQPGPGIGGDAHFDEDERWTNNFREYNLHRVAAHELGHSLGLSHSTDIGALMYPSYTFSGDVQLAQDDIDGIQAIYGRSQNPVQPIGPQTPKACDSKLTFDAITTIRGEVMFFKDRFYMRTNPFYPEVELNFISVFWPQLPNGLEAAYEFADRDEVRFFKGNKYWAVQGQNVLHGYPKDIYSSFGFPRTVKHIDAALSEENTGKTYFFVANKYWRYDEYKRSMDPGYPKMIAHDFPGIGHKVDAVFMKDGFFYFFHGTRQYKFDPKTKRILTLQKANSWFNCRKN
Put plainly: Inhibition of MMP1 (unknown origin)-mediated Mca-Pro-Leu-Gly-Leu-Dpa-Ala-Arg-NH2 by fluorimetric assay. The essentials:
as §1

In assay [5] the target is T2, Matrilysin (Homo sapiens, UniProt P09237).
T2 sequence (P09237 whole entry): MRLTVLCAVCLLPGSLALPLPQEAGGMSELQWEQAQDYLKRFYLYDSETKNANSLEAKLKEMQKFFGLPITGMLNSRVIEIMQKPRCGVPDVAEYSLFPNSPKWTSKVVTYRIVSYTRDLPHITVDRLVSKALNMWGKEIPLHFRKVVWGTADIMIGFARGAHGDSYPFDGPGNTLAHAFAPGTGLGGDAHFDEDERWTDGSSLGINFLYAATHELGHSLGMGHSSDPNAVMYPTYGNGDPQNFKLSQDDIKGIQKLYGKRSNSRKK
Put plainly: Inhibition of MMP7 (unknown origin)-mediated Mca-Pro-Leu-Gly-Leu-Dpa-Ala-Arg-NH2 by fluorimetric assay. The essentials: as §1

Sequence of Neutrophil collagenase (P22894 whole entry): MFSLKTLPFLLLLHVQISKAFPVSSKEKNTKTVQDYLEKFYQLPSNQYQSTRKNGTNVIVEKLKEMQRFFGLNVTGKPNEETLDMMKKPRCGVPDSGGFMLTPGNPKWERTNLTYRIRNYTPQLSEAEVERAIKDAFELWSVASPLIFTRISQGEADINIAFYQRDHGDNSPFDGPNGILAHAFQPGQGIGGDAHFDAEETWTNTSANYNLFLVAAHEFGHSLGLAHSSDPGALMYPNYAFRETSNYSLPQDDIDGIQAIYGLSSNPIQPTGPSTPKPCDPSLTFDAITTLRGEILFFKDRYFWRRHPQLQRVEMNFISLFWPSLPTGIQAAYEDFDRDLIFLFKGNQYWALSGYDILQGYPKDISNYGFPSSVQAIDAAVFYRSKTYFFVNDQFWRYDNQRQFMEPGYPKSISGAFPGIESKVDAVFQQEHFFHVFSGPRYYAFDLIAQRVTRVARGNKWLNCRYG
Sequence of Macrophage metalloelastase (P39900 whole entry): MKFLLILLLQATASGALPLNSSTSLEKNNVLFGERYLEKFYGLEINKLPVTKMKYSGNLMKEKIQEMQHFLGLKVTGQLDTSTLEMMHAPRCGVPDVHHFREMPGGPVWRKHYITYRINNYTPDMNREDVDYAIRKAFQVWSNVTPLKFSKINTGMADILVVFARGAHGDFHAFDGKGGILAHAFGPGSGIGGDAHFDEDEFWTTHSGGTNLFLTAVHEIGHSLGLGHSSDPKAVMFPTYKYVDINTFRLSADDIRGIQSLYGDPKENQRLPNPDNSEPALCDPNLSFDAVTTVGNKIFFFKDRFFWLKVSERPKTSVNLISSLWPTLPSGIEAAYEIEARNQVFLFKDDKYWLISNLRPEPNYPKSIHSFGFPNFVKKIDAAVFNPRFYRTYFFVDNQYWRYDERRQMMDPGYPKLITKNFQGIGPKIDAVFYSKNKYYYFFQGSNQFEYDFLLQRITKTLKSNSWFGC

The Ki is the equilibrium dissociation constant of an inhibitor or competing ligand from its target. Higher therefore signals weaker binding. Turning to `O=C(CNS(=O)(=O)CCc1ccc(Oc2ccccc2)cc1)NO`, the Ki in assay [1] came to 10 nM; in assay [2], 19 nM; in assay [3], 32 nM.

As for `O=C(CNS(=O)(=O)CCc1ccc(Cl)s1)NO`, the Ki in assay [1] worked out at 6 nM; in assay [2], 6 nM; in assay [3], 37 nM.

As to `O=C(NO)[C@@H]1CCCN1S(=O)(=O)CCc1ccc2c(c1)OCO2`, the Ki in assay [1] was found to be 5 nM; in assay [2] it was 10 nM; in assay [3], 13 nM; in assay [4] it was 7000 nM; in assay [5] it was 6000 nM.

Regarding `O=C(O)CNS(=O)(=O)CCc1ccc(Cl)s1`, the Ki turned out to be 272 nM in assay [1], 323 nM in assay [2] and 364 nM in assay [3].

`O=C(O)CNS(=O)(=O)CCc1ccc(-c2ccccc2)cc1`: the Ki amounted to 7 nM in assay [1], 5 nM in assay [2] and 7 nM in assay [3].

For `O=C(CNS(=O)(=O)c1ccc(-c2ccccc2)cc1)NO`, the Ki stood at 2 nM in assay [1]; 2 nM in assay [2]; 9 nM in assay [3]; 365 nM in assay [4]; 5000 nM in assay [5].

With `O=C(CNS(=O)(=O)c1ccccc1)NO`, the Ki came out at 62 nM in assay [1]; 42 nM in assay [2]; 240 nM in assay [3]; 3400 nM in assay [4]; 4000 nM in assay [5].

On to `O=C(O)[C@@H]1CCCN1S(=O)(=O)c1ccc(Cl)s1`, for which the Ki in assay [1] is 672 nM; in assay [2], 175 nM; in assay [3], 275 nM.

For `O=C(CNS(=O)(=O)CCc1ccccc1)NO`, the Ki in assay [1] was found to be 23 nM; in assay [2] it was 49 nM; in assay [3] it was 75 nM; in assay [4], 5700 nM; in assay [5] it was 10700 nM.

As to `COc1ccc(CCS(=O)(=O)NCC(=O)NO)cc1`, the Ki in assay [1] was found to be 10 nM; in assay [2] it was 12 nM; in assay [3], 14 nM.

Turning to `O=C(CNS(=O)(=O)CCc1ccc2c(c1)OCO2)NO`, the Ki in assay [1] is 15 nM; in assay [2], 35 nM; in assay [3], 20 nM; in assay [4] it was 19700 nM; in assay [5] it was 18500 nM.

Take `COc1ccc(S(=O)(=O)NCC(=O)NO)cc1`: the Ki in assay [1] amounted to 20 nM; in assay [5] it was 4000 nM.

As to `COc1ccc(CCS(=O)(=O)N2CCC[C@H]2C(=O)NO)cc1`, the Ki in assay [1] was 1 nM; in assay [2] it was 1 nM; in assay [3], 4 nM.

For the compound `O=C(NO)C1CCCN1S(=O)(=O)CCc1ccc(-c2ccccc2)cc1` (single isomer, unassigned), the Ki in assay [1] worked out at 2 nM; in assay [2], 1 nM; in assay [3], 3 nM.

For the compound `O=C(O)CNS(=O)(=O)c1ccc(-c2ccccc2)cc1`, the Ki stood at 18000 nM in assay [1] and 365 nM in assay [4].

On to `O=C(NO)[C@H]1CCCN1S(=O)(=O)CCc1ccc(Oc2ccccc2)cc1`, for which the values for the Ki in assay [1], in assay [2] and in assay [3] were 5 nM, 10 nM and 98 nM, respectively.

`O=C(NO)[C@@H]1CCCN1S(=O)(=O)CCc1ccc(Cl)s1`: the results for the Ki in assay [1], in assay [2] and in assay [3] were 9 nM, 3 nM and 6 nM, respectively.

Take `O=C(NO)[C@H]1CCCN1S(=O)(=O)CCc1ccccc1`: the Ki was 16 nM in assay [1]; 14 nM in assay [2]; 43 nM in assay [3]; 1800 nM in assay [4]; 7000 nM in assay [5].
